Where a name gives a salt, the structure may show the parent alone.
Key:
A549 [1] = experiment: Cytotoxicity against human A549 cells assessed as inhibition of cell growth at 10 uM measured after 72 hrs by CCK8 assay relative to control; type: functional; conditions: A549, 72 h
HL-60 [2] = experiment: Cytotoxicity against human HL60 cells assessed as inhibition of cell growth at 10 uM measured after 72 hrs by CCK8 assay relative to control; type: functional; conditions: HL-60, 72 h
A549 [3] = experiment: Cytotoxicity against human A549 cells measured after 72 hrs by CCK8 assay; type: functional, cell-based; conditions: A549, 72 h
Method in brief: (§1)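 Human tumor cell lines A549 and HL-60 were assayed in vitro for cytotoxicity by the CCK-8 colorimetric method. Adriamycin served as the positive control, and IC50 values are reported in μM.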

HL-60 [4] = experiment: Cytotoxicity against human HL60 cells measured after 72 hrs by CCK8 assay; type: functional, cell-based; conditions: HL-60, 72 h; method in brief: as §1

| Structure (SMILES) | inhibition at 10 µM (A549 [1]) [%] | inhibition at 10 µM (HL-60 [2]) [%] | IC50 (A549 [3]) [µM] | IC50 (HL-60 [4]) [µM] |
| --- | --- | --- | --- | --- |
| CC[C@H](C)C(=O)O[C@@]12[C@H](O)[C@@H](C)[C@]3(O)[C@@H]4C=C(C)C(=O)[C@@H]4CC(CO)=C[C@H]3[C@@H]1C2(C)C | < 50 | < 50 |  |  |
| CC[C@H](C)C(=O)O[C@@H]1[C@@H](C)[C@]2(O)[C@@H]3C=C(C)C(=O)[C@@H]3CC(CO)=C[C@H]2[C@@H]2C(C)(C)[C@]12OC(=O)C(C)C |  | < 50 | 3.7 |  |
| C/C=C(\C)C(=O)O[C@@H]1[C@@H](C)[C@]2(O)[C@@H]3C=C(C)C(=O)[C@@H]3CC(C=O)=C[C@H]2[C@@H]2C(C)(C)[C@]12OC(=O)[C@@H](C)CC |  |  | 1.3 | 2.4 |
| C/C=C(\C)C(=O)O[C@@H]1[C@@H](C)[C@]2(O)[C@@H]3C=C(C)C(=O)[C@@H]3CC(CO)=C[C@H]2[C@@H]2C(C)(C)[C@]12OC(=O)[C@@H](C)CC |  | < 50 | 18.3 |  |
| CC[C@H](C)C(=O)O[C@@]12[C@H](OC(=O)c3ccccc3)[C@@H](C)[C@]3(O)[C@@H]4C=C(C)C(=O)[C@@H]4CC(CO)=C[C@H]3[C@@H]1C2(C)C |  |  | 4.1 | 22.7 |
| C/C=C(\C)C(=O)O[C@@H]1[C@@H](C)[C@]2(O)[C@@H]3C=C(C)C(=O)[C@@H]3CC(CO)=C[C@H]2[C@@H]2C(C)(C)[C@]12OC(C)=O | < 50 | < 50 |  |  |
| C/C=C(\C)C(=O)O[C@@H]1[C@@H](C)[C@]2(O)[C@@H]3C=C(C)C(=O)[C@@H]3CC(CO)=C[C@H]2[C@@H]2C(C)(C)[C@]12OC(=O)[C@@H](C)[C@@H](C)O | < 50 | < 50 |  |  |
| C/C=C(\C)C(=O)O[C@@H]1[C@@H](C)[C@]2(O)[C@@H]3C=C(C)C(=O)[C@@H]3CC(CO)=C[C@H]2[C@@H]2C(C)(C)[C@]12OC(=O)C(C)C |  |  | 1.9 | 1.8 |
| CC1=C[C@@H]2[C@@H](CC(C=O)=C[C@H]3[C@@H]4C(C)(C)[C@]4(OC(=O)C(C)C)[C@H](O)[C@@H](C)[C@]23O)C1=O | < 50 | < 50 |  |  |
| COc1cccc2c1C(=O)c1c(O)c3c(c(O)c1C2=O)C[C@@](O)(C(=O)CO)C[C@@H]3O[C@H]1C[C@H](N)[C@H](O)[C@H](C)O1 [DOXORUBICIN HYDROCHLORIDE] |  |  | 0.4 | 0.08 |
| CC1=C[C@@H]2[C@@H](CC(CO)=C[C@H]3[C@@H]4C(C)(C)[C@]4(OC(=O)C(C)C)[C@H](O)[C@@H](C)[C@]23O)C1=O | < 50 | < 50 |  |  |
| CC[C@H](C)C(=O)O[C@@H]1[C@@H](C)[C@]2(O)[C@@H]3C=C(C)C(=O)[C@@H]3CC(CO)=C[C@H]2[C@@H]2C(C)(C)[C@]12OC(=O)[C@@H](C)CC |  |  | 4.6 | 18.9 |
| CC[C@H](C)C(=O)O[C@@]12[C@H](O)[C@@H](C)[C@]3(O)[C@@H]4C=C(C)C(=O)[C@@H]4CC(C=O)=C[C@H]3[C@@H]1C2(C)C |  | < 50 | 0.9 |  |
| CC1=C[C@@H]2[C@@H](CC(CO)=C[C@H]3[C@@H]4C(C)(C)[C@]4(OC(=O)[C@@H](C)[C@@H](C)O)[C@H](O)[C@@H](C)[C@]23O)C1=O | < 50 | < 50 |  |  |
